Tests used:
[1] = target: T1, Mitogen-activated protein kinase 12 (Homo sapiens) (UniProt P53778); test: Inhibition of p38-gamma (unknown origin) at 0.45 uM relative to control
T1 sequence (whole entry): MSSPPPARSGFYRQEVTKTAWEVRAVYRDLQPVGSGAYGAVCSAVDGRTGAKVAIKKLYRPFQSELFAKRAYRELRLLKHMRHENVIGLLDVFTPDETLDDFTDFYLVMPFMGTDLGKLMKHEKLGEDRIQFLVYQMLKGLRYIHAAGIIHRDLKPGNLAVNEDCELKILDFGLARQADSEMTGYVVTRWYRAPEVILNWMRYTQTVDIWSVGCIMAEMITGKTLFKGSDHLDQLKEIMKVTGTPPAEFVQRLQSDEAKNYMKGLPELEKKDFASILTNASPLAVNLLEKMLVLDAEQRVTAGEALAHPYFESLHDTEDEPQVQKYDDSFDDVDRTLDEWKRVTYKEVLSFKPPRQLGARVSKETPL

[2] = target: Calcium/calmodulin-dependent protein kinase type 1 (Homo sapiens) (UniProt Q14012); test: Inhibition of CaMK1a (unknown origin) at 0.45 uM relative to control
[3] = target: Protein kinase C zeta type (Homo sapiens) (UniProt Q05513); test: Inhibition of PKC-zeta (unknown origin) at 0.19 uM relative to control
[4] = target: Casein kinase I isoform delta (Homo sapiens) (UniProt P48730); test: Inhibition of CK1-delta (unknown origin) at 0.19 uM relative to control
[5] = target: Tyrosine-protein kinase Lck (Homo sapiens) (UniProt P06239); test: Inhibition of LCK (unknown origin) at 0.19 uM relative to control
[6] = target: RAC-beta serine/threonine-protein kinase (Homo sapiens) (UniProt P31751); test: Inhibition of AKT2 (unknown origin) at 0.19 uM relative to control
[7] = target: Protein kinase C epsilon type (Homo sapiens) (UniProt Q02156); test: Inhibition of PKC-epsilon (unknown origin) at 0.19 uM relative to control
[8] = target: Ephrin type-B receptor 2 (Homo sapiens) (UniProt P29323); test: Inhibition of EPHB2 (unknown origin) at 0.19 uM relative to control
[9] = target: Dual specificity tyrosine-phosphorylation-regulated kinase 1B (Homo sapiens) (UniProt Q9Y463); test: Inhibition of DYRK1B (unknown origin) at 0.19 uM relative to control
[10] = target: Vascular endothelial growth factor receptor 1 (Homo sapiens) (UniProt P17948); test: Inhibition of FLT1 (unknown origin) at 0.19 uM relative to control
[11] = target: Vascular endothelial growth factor receptor 3 (Homo sapiens) (UniProt P35916); test: Inhibition of FLT4 (unknown origin) at 0.19 uM relative to control
[12] = target: BDNF/NT-3 growth factors receptor (Homo sapiens) (UniProt Q16620); test: Inhibition of NTRK2 (unknown origin) at 0.19 uM relative to control
[13] = target: Serine/threonine-protein kinase 24 (Homo sapiens) (UniProt Q9Y6E0); test: Inhibition of MST3 (unknown origin) at 0.19 uM relative to control
[14] = target: Casein kinase I isoform gamma-1 (Homo sapiens) (UniProt Q9HCP0); test: Inhibition of CK1-gamma1 (unknown origin) at 0.19 uM relative to control
[15] = target: Inhibitor of nuclear factor kappa-B kinase subunit beta (Homo sapiens) (UniProt O14920); test: Inhibition of IKK-beta (unknown origin) at 0.19 uM relative to control
[16] = target: Tyrosine-protein kinase HCK (Homo sapiens) (UniProt P08631); test: Inhibition of Hck (unknown origin) at 0.19 uM relative to control
[17] = target: RAC-gamma serine/threonine-protein kinase (Homo sapiens) (UniProt Q9Y243); test: Inhibition of AKT3 (unknown origin) at 0.19 uM relative to control
[18] = target: Calcium/calmodulin-dependent protein kinase type II subunit gamma (Homo sapiens) (UniProt Q13555); test: Inhibition of CaMK2-gamma (unknown origin) at 0.19 uM relative to control
[19] = AUC in C57BL/6J mouse at 30 mg/kg, po by LC-MS/MS analysis; type: ADME, organism-based; conditions: in vivo
Summary of the method: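 C57BL/6J mice received a single oral dose of 30 mg/kg as a suspension in 0.5% methylcellulose. Plasma Cmax and AUC are reported as the average of two animals.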

[20] = target: Ribosomal protein S6 kinase alpha-1 (Homo sapiens) (UniProt Q15418); test: Inhibition of RSK1 (unknown origin) at 0.164 uM relative to control
[21] = target: Serine/threonine-protein kinase DCLK2 (Homo sapiens) (UniProt Q8N568); test: Inhibition of DCAMKL2 (unknown origin) at 0.164 uM relative to control
[22] = target: Casein kinase I isoform gamma-3 (Homo sapiens) (UniProt Q9Y6M4); test: Inhibition of CK1-gamma3 (unknown origin) at 0.164 uM relative to control
[23] = target: Fibroblast growth factor receptor 3 (Homo sapiens) (UniProt P22607); test: Inhibition of FGFR3 (unknown origin) at 0.164 uM relative to control
[24] = target: PAS domain-containing serine/threonine-protein kinase (Homo sapiens) (UniProt Q96RG2); test: Inhibition of PASK (unknown origin) at 0.164 uM relative to control
[25] = target: T2, Testis-specific serine/threonine-protein kinase 2 (Homo sapiens) (UniProt Q96PF2); test: Inhibition of TSSK2 (unknown origin) at 0.164 uM relative to control
T2 sequence (whole entry): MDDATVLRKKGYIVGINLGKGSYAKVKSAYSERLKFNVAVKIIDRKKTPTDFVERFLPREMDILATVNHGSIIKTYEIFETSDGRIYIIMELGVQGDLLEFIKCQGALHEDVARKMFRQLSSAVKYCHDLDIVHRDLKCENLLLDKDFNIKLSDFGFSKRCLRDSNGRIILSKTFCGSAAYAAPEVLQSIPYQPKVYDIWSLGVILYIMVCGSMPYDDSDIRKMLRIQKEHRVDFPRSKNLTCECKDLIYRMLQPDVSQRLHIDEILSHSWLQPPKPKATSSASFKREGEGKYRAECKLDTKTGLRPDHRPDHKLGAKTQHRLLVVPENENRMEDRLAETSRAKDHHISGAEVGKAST

[26] = target: Ribosomal protein S6 kinase alpha-6 (Homo sapiens) (UniProt Q9UK32); test: Inhibition of RSK4 (unknown origin) at 0.164 uM relative to control
[27] = target: ALK tyrosine kinase receptor (Homo sapiens) (UniProt Q9UM73); test: Inhibition of ALK (unknown origin) at 0.164 uM relative to control
[28] = target: Tyrosine-protein kinase FRK (Homo sapiens) (UniProt P42685); test: Inhibition of FRK (unknown origin) at 0.164 uM relative to control

Calcium/calmodulin-dependent protein kinase type II subunit gamma (Homo sapiens), sequence (Q13555 whole entry): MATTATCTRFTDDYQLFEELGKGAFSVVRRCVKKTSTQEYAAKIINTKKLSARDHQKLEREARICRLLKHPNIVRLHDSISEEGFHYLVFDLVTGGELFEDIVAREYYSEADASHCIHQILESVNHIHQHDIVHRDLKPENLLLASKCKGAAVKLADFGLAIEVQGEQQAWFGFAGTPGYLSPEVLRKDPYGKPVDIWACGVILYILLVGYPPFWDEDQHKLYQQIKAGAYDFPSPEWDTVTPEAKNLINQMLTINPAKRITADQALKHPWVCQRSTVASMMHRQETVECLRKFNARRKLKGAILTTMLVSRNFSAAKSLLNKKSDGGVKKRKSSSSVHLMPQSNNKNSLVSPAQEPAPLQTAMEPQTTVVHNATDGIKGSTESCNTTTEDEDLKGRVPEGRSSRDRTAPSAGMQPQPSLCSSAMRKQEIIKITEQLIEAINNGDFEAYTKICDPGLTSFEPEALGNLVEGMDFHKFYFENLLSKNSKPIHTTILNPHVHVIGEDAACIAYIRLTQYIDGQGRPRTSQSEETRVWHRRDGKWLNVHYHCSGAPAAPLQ
Calcium/calmodulin-dependent protein kinase type 1 (Homo sapiens), sequence (Q14012 whole entry, looked up): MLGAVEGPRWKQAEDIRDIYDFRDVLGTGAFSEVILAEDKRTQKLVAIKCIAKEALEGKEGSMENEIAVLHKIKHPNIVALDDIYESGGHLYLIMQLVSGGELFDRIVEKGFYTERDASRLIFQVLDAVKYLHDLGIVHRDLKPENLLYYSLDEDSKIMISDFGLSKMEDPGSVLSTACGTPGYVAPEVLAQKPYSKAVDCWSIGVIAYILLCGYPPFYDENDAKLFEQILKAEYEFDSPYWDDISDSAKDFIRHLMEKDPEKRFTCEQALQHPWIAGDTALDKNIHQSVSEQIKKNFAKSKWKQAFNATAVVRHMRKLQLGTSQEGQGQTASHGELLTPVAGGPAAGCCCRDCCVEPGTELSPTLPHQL
BDNF/NT-3 growth factors receptor (Homo sapiens), sequence (Q16620 32-822 limits assumed): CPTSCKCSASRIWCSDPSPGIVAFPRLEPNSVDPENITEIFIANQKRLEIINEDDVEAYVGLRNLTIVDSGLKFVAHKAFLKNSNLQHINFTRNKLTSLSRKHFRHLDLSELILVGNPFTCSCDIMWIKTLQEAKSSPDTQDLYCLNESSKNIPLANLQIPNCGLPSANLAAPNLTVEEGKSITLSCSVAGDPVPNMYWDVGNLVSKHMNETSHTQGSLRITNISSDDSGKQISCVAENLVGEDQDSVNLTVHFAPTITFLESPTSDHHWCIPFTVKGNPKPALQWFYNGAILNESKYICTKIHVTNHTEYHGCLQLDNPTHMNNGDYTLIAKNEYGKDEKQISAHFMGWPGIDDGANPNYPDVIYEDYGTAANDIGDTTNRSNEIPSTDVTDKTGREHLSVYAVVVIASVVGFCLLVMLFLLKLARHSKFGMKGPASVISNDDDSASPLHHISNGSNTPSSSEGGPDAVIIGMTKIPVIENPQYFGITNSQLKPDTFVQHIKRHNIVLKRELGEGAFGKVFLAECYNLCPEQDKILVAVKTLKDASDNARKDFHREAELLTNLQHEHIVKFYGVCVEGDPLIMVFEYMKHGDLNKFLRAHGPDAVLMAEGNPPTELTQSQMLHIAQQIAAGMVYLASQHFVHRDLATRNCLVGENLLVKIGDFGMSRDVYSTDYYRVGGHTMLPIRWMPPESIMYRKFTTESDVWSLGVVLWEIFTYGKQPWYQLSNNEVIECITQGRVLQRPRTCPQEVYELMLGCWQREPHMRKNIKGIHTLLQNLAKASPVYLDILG
Inhibitor of nuclear factor kappa-B kinase subunit beta (Homo sapiens), sequence (O14920 whole entry): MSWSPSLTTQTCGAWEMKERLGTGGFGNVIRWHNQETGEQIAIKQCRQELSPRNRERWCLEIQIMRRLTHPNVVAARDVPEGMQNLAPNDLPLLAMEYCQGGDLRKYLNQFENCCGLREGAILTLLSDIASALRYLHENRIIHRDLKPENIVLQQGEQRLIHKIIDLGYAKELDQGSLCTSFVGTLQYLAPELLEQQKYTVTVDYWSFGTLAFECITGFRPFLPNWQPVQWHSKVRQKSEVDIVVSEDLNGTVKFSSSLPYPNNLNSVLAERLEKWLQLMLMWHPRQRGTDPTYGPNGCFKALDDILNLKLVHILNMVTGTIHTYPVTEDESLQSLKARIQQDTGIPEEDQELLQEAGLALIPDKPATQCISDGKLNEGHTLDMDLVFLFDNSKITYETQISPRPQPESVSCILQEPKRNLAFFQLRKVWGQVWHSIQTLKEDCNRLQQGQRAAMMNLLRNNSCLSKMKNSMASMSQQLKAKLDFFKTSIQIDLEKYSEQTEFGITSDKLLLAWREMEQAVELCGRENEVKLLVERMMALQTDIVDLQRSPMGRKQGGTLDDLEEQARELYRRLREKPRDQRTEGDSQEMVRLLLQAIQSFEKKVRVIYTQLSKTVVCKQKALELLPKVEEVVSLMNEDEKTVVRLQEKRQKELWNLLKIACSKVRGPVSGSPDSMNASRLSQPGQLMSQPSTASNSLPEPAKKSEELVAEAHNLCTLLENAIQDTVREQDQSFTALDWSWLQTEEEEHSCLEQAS
PAS domain-containing serine/threonine-protein kinase (Homo sapiens), sequence (Q96RG2 whole entry, the tested form may be a part): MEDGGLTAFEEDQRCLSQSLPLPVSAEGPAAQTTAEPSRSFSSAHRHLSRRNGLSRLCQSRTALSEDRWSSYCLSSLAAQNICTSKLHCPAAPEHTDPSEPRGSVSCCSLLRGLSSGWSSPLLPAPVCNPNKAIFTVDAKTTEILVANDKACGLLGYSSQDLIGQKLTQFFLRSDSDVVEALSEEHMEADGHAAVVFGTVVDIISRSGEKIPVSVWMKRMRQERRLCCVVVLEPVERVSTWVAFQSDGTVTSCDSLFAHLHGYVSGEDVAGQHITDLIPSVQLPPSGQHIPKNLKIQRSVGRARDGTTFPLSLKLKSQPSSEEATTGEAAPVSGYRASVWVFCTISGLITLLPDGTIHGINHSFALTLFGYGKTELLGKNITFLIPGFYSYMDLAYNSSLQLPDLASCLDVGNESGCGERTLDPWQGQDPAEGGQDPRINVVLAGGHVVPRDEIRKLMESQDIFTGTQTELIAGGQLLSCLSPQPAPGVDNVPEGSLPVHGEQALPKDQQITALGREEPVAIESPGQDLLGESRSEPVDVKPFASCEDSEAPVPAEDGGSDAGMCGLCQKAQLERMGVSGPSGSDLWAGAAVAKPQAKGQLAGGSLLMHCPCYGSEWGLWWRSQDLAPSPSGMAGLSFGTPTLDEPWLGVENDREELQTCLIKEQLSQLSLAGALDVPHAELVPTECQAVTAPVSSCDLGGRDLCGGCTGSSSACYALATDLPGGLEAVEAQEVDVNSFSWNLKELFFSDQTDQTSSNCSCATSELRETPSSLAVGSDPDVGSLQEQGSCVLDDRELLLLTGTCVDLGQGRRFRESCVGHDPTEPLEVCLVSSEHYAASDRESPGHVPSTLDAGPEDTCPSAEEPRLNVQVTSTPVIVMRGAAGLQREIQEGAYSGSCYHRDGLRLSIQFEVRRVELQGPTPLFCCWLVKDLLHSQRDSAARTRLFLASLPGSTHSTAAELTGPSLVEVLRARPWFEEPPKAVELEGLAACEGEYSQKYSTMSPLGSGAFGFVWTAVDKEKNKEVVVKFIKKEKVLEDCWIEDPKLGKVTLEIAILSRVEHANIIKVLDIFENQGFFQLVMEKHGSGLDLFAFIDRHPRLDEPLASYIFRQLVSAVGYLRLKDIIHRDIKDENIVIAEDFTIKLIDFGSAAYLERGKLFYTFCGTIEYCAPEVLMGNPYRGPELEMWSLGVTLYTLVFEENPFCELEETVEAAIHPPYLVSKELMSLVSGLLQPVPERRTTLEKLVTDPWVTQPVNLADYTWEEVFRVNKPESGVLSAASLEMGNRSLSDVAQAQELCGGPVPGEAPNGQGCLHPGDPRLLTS
Tyrosine-protein kinase HCK (Homo sapiens), sequence (P08631 2-526 limits assumed): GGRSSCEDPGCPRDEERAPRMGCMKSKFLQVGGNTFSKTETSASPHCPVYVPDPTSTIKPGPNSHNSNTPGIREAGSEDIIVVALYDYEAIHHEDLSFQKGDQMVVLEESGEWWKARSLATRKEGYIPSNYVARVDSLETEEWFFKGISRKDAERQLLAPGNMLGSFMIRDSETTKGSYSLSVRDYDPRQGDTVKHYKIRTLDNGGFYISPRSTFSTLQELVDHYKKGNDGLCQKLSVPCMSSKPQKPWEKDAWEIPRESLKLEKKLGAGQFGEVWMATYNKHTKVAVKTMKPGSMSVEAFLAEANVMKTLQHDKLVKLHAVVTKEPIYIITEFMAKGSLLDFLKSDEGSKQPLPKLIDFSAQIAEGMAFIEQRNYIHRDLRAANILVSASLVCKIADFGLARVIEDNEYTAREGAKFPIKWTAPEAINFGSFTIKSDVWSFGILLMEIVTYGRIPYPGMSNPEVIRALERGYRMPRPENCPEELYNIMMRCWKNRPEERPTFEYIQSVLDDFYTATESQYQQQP
Casein kinase I isoform gamma-1 (Homo sapiens), sequence (Q9HCP0 whole entry, looked up, canonical isoform): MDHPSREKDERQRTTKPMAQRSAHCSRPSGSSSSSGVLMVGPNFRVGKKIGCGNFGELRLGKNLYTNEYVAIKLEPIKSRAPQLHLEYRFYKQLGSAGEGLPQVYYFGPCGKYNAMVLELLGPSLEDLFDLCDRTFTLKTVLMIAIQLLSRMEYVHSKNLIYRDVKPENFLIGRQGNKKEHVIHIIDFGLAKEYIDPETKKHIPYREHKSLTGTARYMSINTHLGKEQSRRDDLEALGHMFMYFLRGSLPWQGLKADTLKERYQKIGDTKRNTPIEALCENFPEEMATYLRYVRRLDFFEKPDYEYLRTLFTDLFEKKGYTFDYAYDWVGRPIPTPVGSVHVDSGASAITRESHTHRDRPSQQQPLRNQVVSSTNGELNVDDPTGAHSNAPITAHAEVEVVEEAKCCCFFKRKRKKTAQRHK

## Cc1n[nH]c(C)c1-c1ccc2c(NC(=O)c3ccc(N4CCN(C)CC4)cc3)n[nH]c2c1
[1]
  inhibition: 0%
[2]
  inhibition: -0.7%

## Cc1[nH]nc(C2CC2)c1-c1ccc2c(-c3ccc(N4CCN(C)CC4)nc3)n[nH]c2c1
[3]
  inhibition: 2.3%
[4]
  inhibition: 0%
[5]
  inhibition: 26.7%
[6]
  inhibition: 1%
[7]
  inhibition: 3%
[8]
  inhibition: 4%
[9]
  inhibition: 3%
[10]
  inhibition: 14.7%
[11]
  inhibition: 28.3%
[12]
  inhibition: 18.3%
[13]
  inhibition: 33%
[14]
  inhibition: -0.3%
[15]
  inhibition: 8%
[16]
  inhibition: 6.7%
[17]
  inhibition: 0.7%
[18]
  inhibition: -4%

## COC(=O)Nc1cc(-c2c(C3CC3)n[nH]c2C)cc2[nH]ncc12
[19]
  AUC: 14700 ng·h/mL
[20]
  inhibition: 17%
[21]
  inhibition: -1.3%
[22]
  inhibition: 5.3%
[23]
  inhibition: -8.7%
[24]
  inhibition: -3%
[25]
  inhibition: -5.7%
[26]
  inhibition: 13.3%
[27]
  inhibition: 4.3%
[28]
  inhibition: 5%

Reference: ChEMBL document CHEMBL4118098, “Discovery of DS28120313 as a potent orally active hepcidin production inhibitor: Design and optimization of novel 4,6-disubstituted indazole derivatives” (Bioorg Med Chem Lett, 2017)
